Results published in ChEMBL document CHEMBL5058577, “EUbOPEN Chemogenomics Library 2 (Multiplex)” (2022).

Tested on: Fibroblast
Test: Multiplex assay against human fibroblast
Type: toxicity, cell-based
Summary of the method: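 Live cells carried four stains from seeding: Hoechst33342, BioTracker Green Microtubule Cytoskeleton Dye, MitoTracker Red and Annexin V Alexa Fluor 680. They were imaged on a CQ1 microscope at 37°C and 5% CO2 after compound addition. Using CellPathfinder machine-learning gating, cells were split into Hoechst high-intensity objects or normal cells, normal cells into healthy, pyknosed or fragmented nuclei, and pyknosed cells into mitotic or apoptotic; tubulin, mitochondrial-mass and membrane-permeability phenotypes are per cents of healthy-nucleus cells.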

[1] = 12 h, 1 µM, compound concentration 1 uM, replicate 1
[2] = 12 h, 1 µM, compound concentration 1 uM, replicate 2
[3] = 12 h, 10 µM, compound concentration 10 uM, replicate 1
[4] = 12 h, 10 µM, compound concentration 10 uM, replicate 2
[5] = 24 h, 1 µM, compound concentration 1 uM, replicate 1
[6] = 24 h, 1 µM, compound concentration 1 uM, replicate 2
[7] = 24 h, 10 µM, compound concentration 10 uM, replicate 1
[8] = 24 h, 10 µM, compound concentration 10 uM, replicate 2
[9] = 48 h, 1 µM, compound concentration 1 uM, replicate 1
[10] = 48 h, 1 µM, compound concentration 1 uM, replicate 2
[11] = 48 h, 10 µM, compound concentration 10 uM, replicate 1
[12] = 48 h, 10 µM, compound concentration 10 uM, replicate 2

## CCCCCCNC(=O)Nc1ccc(S(=O)(=O)Nc2ccc(CCNC[C@H](O)COc3ccc(O)cc3)cc2)cc1 [L-755507]
[1]
  Population Apoptotic (%): 40%
  Population Fragmented Nuclei (%): 27%
  Population Healthy Nuclei (%): 59%
  Population Hoechst High Intensity Objects (%): 1%
  Population Membrane Permeable-Phenotype (%): 3%
  Population Mitochondria Different-Phenotype (%): 6%
  Population Mitotic Cells (%): 60%
  Population Normal (%): 98%
  Population Pyknosed Nuclei (%): 12%
  Population Tubulin-Different-Phenotype (%): 34%
  Total Cell Count: 198
[2]
  Population Apoptotic (%): 46%
  Population Fragmented Nuclei (%): 21%
  Population Hoechst High Intensity Objects (%): 3%
  Population Mitochondria Different-Phenotype (%): 3%
  Population Mitotic Cells (%): 53%
  Population Normal (%): 96%
  Population Pyknosed Nuclei (%): 19%
  Population Tubulin-Different-Phenotype (%): 36%
  Total Cell Count: 160
[3]
  Population Apoptotic (%): 45%
  Population Fragmented Nuclei (%): 17%
  Population Healthy Nuclei (%): 72%
  Population Hoechst High Intensity Objects (%): 5%
  Population Membrane Permeable-Phenotype (%): 0%
  Population Mitochondria Different-Phenotype (%): 10%
  Population Mitotic Cells (%): 54%
  Population Normal (%): 94%
  Population Pyknosed Nuclei (%): 10%
  Population Tubulin-Different-Phenotype (%): 47%
  Total Cell Count: 218
[4]
  Population Apoptotic (%): 42%
  Population Fragmented Nuclei (%): 34%
  Population Healthy Nuclei (%): 48%
  Population Membrane Permeable-Phenotype (%): 1%
  Population Mitochondria Different-Phenotype (%): 19%
  Population Mitotic Cells (%): 57%
  Population Pyknosed Nuclei (%): 17%
  Population Tubulin-Different-Phenotype (%): 64%
  Total Cell Count: 172
[5]
  Population Apoptotic (%): 31%
  Population Fragmented Nuclei (%): 26%
  Population Healthy Nuclei (%): 63%
  Population Hoechst High Intensity Objects (%): 1%
  Population Membrane Permeable-Phenotype (%): 0%
  Population Mitochondria Different-Phenotype (%): 3%
  Population Mitotic Cells (%): 68%
  Population Normal (%): 98%
  Population Pyknosed Nuclei (%): 9%
  Population Tubulin-Different-Phenotype (%): 27%
  Total Cell Count: 196
[6]
  Population Apoptotic (%): 39%
  Population Healthy Nuclei (%): 59%
  Population Hoechst High Intensity Objects (%): 2%
  Population Membrane Permeable-Phenotype (%): 3%
  Population Mitochondria Different-Phenotype (%): 12%
  Population Mitotic Cells (%): 60%
  Population Normal (%): 97%
  Population Pyknosed Nuclei (%): 13%
  Population Tubulin-Different-Phenotype (%): 44%
  Total Cell Count: 176
[7]
  Population Apoptotic (%): 72%
  Population Fragmented Nuclei (%): 21%
  Population Healthy Nuclei (%): 70%
  Population Hoechst High Intensity Objects (%): 8%
  Population Membrane Permeable-Phenotype (%): 0%
  Population Mitochondria Different-Phenotype (%): 8%
  Population Mitotic Cells (%): 27%
  Population Normal (%): 91%
  Population Pyknosed Nuclei (%): 8%
  Population Tubulin-Different-Phenotype (%): 38%
  Total Cell Count: 232
[8]
  Population Apoptotic (%): 50%
  Population Fragmented Nuclei (%): 38%
  Population Healthy Nuclei (%): 51%
  Population Hoechst High Intensity Objects (%): 4%
  Population Membrane Permeable-Phenotype (%): 3%
  Population Mitochondria Different-Phenotype (%): 19%
  Population Mitotic Cells (%): 50%
  Population Normal (%): 95%
  Population Pyknosed Nuclei (%): 9%
  Population Tubulin-Different-Phenotype (%): 65%
  Total Cell Count: 168
[9]
  Population Apoptotic (%): 62%
  Population Fragmented Nuclei (%): 28%
  Population Healthy Nuclei (%): 63%
  Population Hoechst High Intensity Objects (%): 3%
  Population Membrane Permeable-Phenotype (%): 0%
  Population Mitochondria Different-Phenotype (%): 4%
  Population Mitotic Cells (%): 37%
  Population Normal (%): 96%
  Population Pyknosed Nuclei (%): 8%
  Population Tubulin-Different-Phenotype (%): 31%
  Total Cell Count: 201
[10]
  Population Apoptotic (%): 53%
  Population Fragmented Nuclei (%): 33%
  Population Healthy Nuclei (%): 58%
  Population Hoechst High Intensity Objects (%): 4%
  Population Membrane Permeable-Phenotype (%): 1%
  Population Mitochondria Different-Phenotype (%): 6%
  Population Mitotic Cells (%): 46%
  Population Normal (%): 95%
  Population Tubulin-Different-Phenotype (%): 33%
  Total Cell Count: 170
[11]
  Population Apoptotic (%): 79%
  Population Fragmented Nuclei (%): 19%
  Population Healthy Nuclei (%): 69%
  Population Hoechst High Intensity Objects (%): 6%
  Population Membrane Permeable-Phenotype (%): 1%
  Population Mitochondria Different-Phenotype (%): 8%
  Population Mitotic Cells (%): 20%
  Population Normal (%): 93%
  Population Pyknosed Nuclei (%): 10%
  Population Tubulin-Different-Phenotype (%): 49%
  Total Cell Count: 240
[12]
  Population Apoptotic (%): 71%
  Population Fragmented Nuclei (%): 42%
  Population Healthy Nuclei (%): 53%
  Population Hoechst High Intensity Objects (%): 3%
  Population Membrane Permeable-Phenotype (%): 5%
  Population Mitochondria Different-Phenotype (%): 11%
  Population Mitotic Cells (%): 28%
  Population Normal (%): 96%
  Population Pyknosed Nuclei (%): 3%
  Population Tubulin-Different-Phenotype (%): 55%
  Total Cell Count: 184
